{"source": "ChEMBL document CHEMBL3091450", "about": "“Melosuavines A-H, cytotoxic bisindole alkaloid derivatives from Melodinus suaveolens” (J Nat Prod, 2013)", "format_in_all_cases": "functional, cell-based", "key": {"[1]": {"test": "Cytotoxicity against human […] cells after 48 hrs by MTT assay", "method_in_brief": "(§1)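 Cells kept in RPMI-1640 or DMEM with 10% FBS, 37 °C, 5% CO2. Adherent lines plated and left 12 h to attach; suspension cells (HL-60) plated at 1 × 10^5 cells/mL just before dosing. Compounds in DMSO at 0.064, 0.32, 1.6, 8 and 40 μM, triplicate wells, 48 h; cisplatin positive control. MTT viability read-out, IC50 by Reed and Muench method.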"}, "[2]": {"system": "HL-60", "test": "Cytotoxicity against human HL60 cells after 48 hrs by MTT assay", "settings": "HL-60, 48 h", "method_in_brief": "as §1"}, "[3]": {"system": "A549", "test": "Cytotoxicity against human A549 cells after 48 hrs by MTT assay", "settings": "A549, 48 h", "method_in_brief": "as §1"}, "[4]": {"system": "SW480", "test": "Cytotoxicity against human SW480 cells after 48 hrs by MTT assay", "settings": "SW480, 48 h", "method_in_brief": "as §1"}, "[5]": {"system": "MCF7", "test": "Cytotoxicity against human MCF7 cells after 48 hrs by MTT assay", "settings": "MCF7, 48 h", "method_in_brief": "as §1"}}}
{"smiles": "CC[C@]12C=CCN3CCc4c(n(c5ccccc45)[C@@H](c4cc5c(cc4O)NC4=C(C(=O)OC)C[C@]6(CC)C=CCN7CC[C@@]45[C@@H]76)C1)[C@@H]32", "values": [{"measurement": "IC50", "setting": "[1]", "value": 10, "unit": "µM"}, {"measurement": "IC50", "setting": "[2]", "value": 3.6, "unit": "µM"}, {"measurement": "IC50", "setting": "[3]", "value": 14.3, "unit": "µM"}, {"measurement": "IC50", "setting": "[4]", "value": 9.7, "unit": "µM"}, {"measurement": "IC50", "setting": "[5]", "value": 9.5, "unit": "µM"}]}
{"smiles": "C=C[C@]12C=CCN3[C@@H](c4cc5c(cc4O)NC4=C(C(=O)OC)C[C@]6(CC)C=CCN7CC[C@@]45[C@@H]76)C[C@@]4(c5ccccc5NC(=O)[C@]4(C(=O)OC)C1)[C@@H]32", "note": "(relative stereo)", "values": [{"measurement": "IC50", "setting": "[1]", "value": 29, "unit": "µM"}, {"measurement": "IC50", "setting": "[2]", "value": 17.6, "unit": "µM"}, {"measurement": "IC50", "setting": "[3]", "value": "> 40", "unit": "µM"}, {"measurement": "IC50", "setting": "[4]", "value": "> 40", "unit": "µM"}, {"measurement": "IC50", "setting": "[5]", "value": "> 40", "unit": "µM"}]}
{"smiles": "CC[C@]12C=CCN3CC[C@]4(C(=C(C(=O)OC)C1)Nc1cc(O)c([C@@H]5[C@@H]6O[C@@H]6[C@@]6(CC)CC(C(=O)OC)=C7Nc8cc(O)ccc8[C@@]78CCN5[C@@H]68)cc14)[C@@H]32", "note": "(relative stereo)", "values": [{"measurement": "IC50", "setting": "[1]", "value": 13.8, "unit": "µM"}, {"measurement": "IC50", "setting": "[2]", "value": 5.5, "unit": "µM"}, {"measurement": "IC50", "setting": "[3]", "value": 9.7, "unit": "µM"}, {"measurement": "IC50", "setting": "[4]", "value": 14.4, "unit": "µM"}, {"measurement": "IC50", "setting": "[5]", "value": 11.6, "unit": "µM"}]}
{"smiles": "CC[C@]12C=CCN3CC[C@]4(C(=C(C(=O)OC)C1)Nc1cc(O)c([C@@H]5[C@@H]6O[C@@H]6[C@]67CC[C@@]8(Nc9ccccc9[C@@]89CCN5[C@@H]69)[C@H](C(=O)OC)C7)cc14)[C@@H]32", "note": "(relative stereo)", "values": [{"measurement": "IC50", "setting": "[1]", "value": "> 40", "unit": "µM"}, {"measurement": "IC50", "setting": "[2]", "value": "> 40", "unit": "µM"}, {"measurement": "IC50", "setting": "[3]", "value": "> 40", "unit": "µM"}, {"measurement": "IC50", "setting": "[4]", "value": "> 40", "unit": "µM"}, {"measurement": "IC50", "setting": "[5]", "value": "> 40", "unit": "µM"}]}
{"smiles": "CC[C@]12C=CCN3CCc4c(n(c5ccccc45)[C@@H](c4cc5c(cc4OC)NC4=C(C(=O)OC)C[C@]6(CC)C=CCN7CC[C@@]45[C@@H]76)C1)[C@@H]32", "note": "(relative stereo)", "values": [{"measurement": "IC50", "setting": "[1]", "value": "> 40", "unit": "µM"}, {"measurement": "IC50", "setting": "[2]", "value": "> 40", "unit": "µM"}, {"measurement": "IC50", "setting": "[3]", "value": "> 40", "unit": "µM"}, {"measurement": "IC50", "setting": "[4]", "value": "> 40", "unit": "µM"}, {"measurement": "IC50", "setting": "[5]", "value": "> 40", "unit": "µM"}]}
{"smiles": "C=C[C@]12C=C[C@H](c3cc4c(cc3O)NC3=C(C(=O)OC)C[C@]5(CC)C=CCN6CC[C@@]34[C@@H]65)N3CC[C@@]4(c5ccccc5NC(=O)[C@]4(C(=O)OC)C1)[C@@H]32", "note": "(relative stereo)", "values": [{"measurement": "IC50", "setting": "[1]", "value": 5.9, "unit": "µM"}, {"measurement": "IC50", "setting": "[2]", "value": 2.6, "unit": "µM"}, {"measurement": "IC50", "setting": "[3]", "value": 11, "unit": "µM"}, {"measurement": "IC50", "setting": "[4]", "value": 9.8, "unit": "µM"}, {"measurement": "IC50", "setting": "[5]", "value": 11.6, "unit": "µM"}]}
{"smiles": "CC[C@]12C=CCN3CC[C@]4(C(=C(C(=O)OC)C1)Nc1cc(O)c([C@@H]5C=C[C@@]6(CC)CC(C(=O)OC)=C7Nc8cc(O)ccc8[C@@]78CCN5[C@@H]68)cc14)[C@@H]32", "note": "(relative stereo)", "values": [{"measurement": "IC50", "setting": "[1]", "value": 3.6, "unit": "µM"}, {"measurement": "IC50", "setting": "[2]", "value": 3.5, "unit": "µM"}, {"measurement": "IC50", "setting": "[3]", "value": 7.5, "unit": "µM"}, {"measurement": "IC50", "setting": "[4]", "value": 4, "unit": "µM"}, {"measurement": "IC50", "setting": "[5]", "value": 6.6, "unit": "µM"}]}
{"smiles": "C=C[C@]12C=C[C@@H](c3cc4c(cc3O)NC3=C(C(=O)OC)C[C@]5(CC)C=CCN6CC[C@@]34[C@@H]65)N3CC[C@@]4(c5ccccc5NC(=O)[C@]4(C(=O)OC)C1)[C@@H]32", "note": "(relative stereo)", "values": [{"measurement": "IC50", "setting": "[1]", "value": 3.1, "unit": "µM"}, {"measurement": "IC50", "setting": "[2]", "value": 2.8, "unit": "µM"}, {"measurement": "IC50", "setting": "[3]", "value": 8.9, "unit": "µM"}, {"measurement": "IC50", "setting": "[4]", "value": 2.9, "unit": "µM"}, {"measurement": "IC50", "setting": "[5]", "value": 6.1, "unit": "µM"}]}
{"smiles": "CC[C@]12C=CCN3CC[C@]4(C(=C(C(=O)OC)C1)Nc1cc(O)c([C@H]5C=C[C@@]6(CC)CC(C(=O)OC)=C7Nc8cc(O)ccc8[C@@]78CCN5[C@@H]68)cc14)[C@@H]32", "note": "(relative stereo)", "values": [{"measurement": "IC50", "setting": "[1]", "value": 12.6, "unit": "µM"}, {"measurement": "IC50", "setting": "[2]", "value": 4.8, "unit": "µM"}, {"measurement": "IC50", "setting": "[3]", "value": 12.4, "unit": "µM"}, {"measurement": "IC50", "setting": "[4]", "value": 12.5, "unit": "µM"}, {"measurement": "IC50", "setting": "[5]", "value": 10.7, "unit": "µM"}]}
{"smiles": "CC[C@]12C=CCN3CC[C@]4(C(=C(C(=O)OC)C1)Nc1cc(O)c([C@@H]5C[C@]67c8ccccc8N[C@@]68CC[C@]6(C=CCN5[C@@H]67)C[C@H]8C(=O)OC)cc14)[C@@H]32", "note": "(relative stereo)", "values": [{"measurement": "IC50", "setting": "[1]", "value": 3.1, "unit": "µM"}, {"measurement": "IC50", "setting": "[2]", "value": 1, "unit": "µM"}, {"measurement": "IC50", "setting": "[3]", "value": 3.4, "unit": "µM"}, {"measurement": "IC50", "setting": "[4]", "value": 3.8, "unit": "µM"}, {"measurement": "IC50", "setting": "[5]", "value": 9.5, "unit": "µM"}]}
